A selection: hits, their analogues and other compounds. The true share with any hit is near 2%.
HSP90 refold inh: HSP90 inhibitors, primary screen, cell lysate, luminescence; Heat shock protein HSP 90 (rabbit reticulocyte lysate; luciferase refolding); Rabbit reticulocyte lysate, luciferase refolding luminescence, 3 h; inhibition, % at 5.6 µM; actives 0.91% (n = 290,000); AID 1789, 2009;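 active = inhibition above the screen-wide mean plus 3 SD, computed separately per campaign, cut at about 16% in these data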;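 note: 0% = DMSO wells and 100% = 60 µM geldanamycin wells; inhibitors lower the luminescence because luciferase stays unfolded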
STAT3 inh: IL-6 driven STAT3 reporter inhibitors, primary screen, U3A cells, luciferase, luminescence, MLSCN library | IL-6 STAT3-luciferase reporter; host cell line lacks STAT1 | inhibition, % at 5.5 µM | actives 0.89% (n = 190,000);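 active = inhibition above the mean inhibition across all screened compounds plus 3 SD, cut at about 44% in these data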;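 note: 0% = DMSO only wells and 100% = 100 µM nifuroxazide control wells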
STAT3 act-1: IL-6 driven STAT3 reporter potentiators, primary screen, U3A cells, luciferase, luminescence, MLSCN library; IL-6 STAT3-luciferase reporter; 100% = signal with IL-6 EC80 alone; AID 871, 2007; actives 0.91% (n = 190,000); activation (% of control), % at 5.6 µM;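 active = activation above the screen-wide mean of compound activation plus 3 SD, cut at about 130% in these data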;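 note: 0% = background luminescence of wells with medium and substrate only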
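Detection: reporter luminescence signal / Assay system: STAT1-lacking human U3A cells, STAT3 luciferase reporter / Incubation: compound pre-incubation 1 h before IL-6, then 6 h stimulation at 37 °C / Control set: IL-6-only high control / Read-out: % activation relative to IL-6 control / Probe or stimulus: Interleukin-6, 33 ng/mL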
STAT1 inh-1: STAT1 signaling inhibitors, primary screen, cell-based, HTS, luciferase reporter; inhibition, % at 5.5 µM; AID 920, 2007; NIH 3T3 STAT1-luciferase reporter, IFN-gamma, luminescence; actives 0.35% (n = 200,000);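 active = inhibition above a set limit, the mean inhibition across all tested compounds plus 3 SD, cut at about 34% in these data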;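 note: 0% = IFN-gamma with DMSO and 100% = IFN-gamma with 300 µM nifuroxazide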
STAT3 act-2: STAT3 reporter potentiators, retest of hits, confirmation, U3A cells, luciferase, luminescence; shares compounds with STAT3 act-1; IL-6 potentiation; U3A cells lack STAT1; 100 means same as IL-6 alone; potentiation (% of control), % at 5.7 µM; actives 64% (n = 1,200); AID 1267, 2008;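 active = percent activation of the STAT3 luciferase reporter above a set limit taken from the earlier primary screen, cut at about 130% in these data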;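 note: 0% = background signal of medium plus substrate and 100% = median of IL-6 with DMSO wells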
NFkB act STAT3ct: NF-kB reporter activators in human cells, counter-screen for STAT3 activator project; shares compounds with STAT3 act-1; NF-kappaB reporter activation; activation (% of control), % at 5.7 µM; actives 11% (n = 1,200); AID 1309, 2008; in the data active = activation above about 120%;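 note: reporter induced by TNF-alpha stimulation; 100% = median of stimulated DMSO wells and 0% = no signal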
STAT1 act: STAT1 reporter activators, IFN-gamma induced, counter-screen for STAT3 activator project, cell-based, NIH 3T3, luciferase luminescence. shares compounds with STAT3 act-1. NIH 3T3 STAT1-luciferase reporter. activation (% of control), % at 5.7 µM. actives 13% (n = 1,200);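 active = activation above the solvent-only control well mean plus 3 SD, set per screening run, cut at about 120% in these data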;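 note: 100% = IFN-gamma with DMSO median signal so 100% means no change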
STAT1 inh-2: STAT1 signaling inhibitors, confirmation, cell-based, HTS, luciferase reporter; shares compounds with STAT1 inh-1; AID 1263, 2008; actives 55% (n = 200); inhibition, % at 5.5 µM; NIH 3T3 STAT1-luciferase reporter, IFN-gamma, luminescence;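 active = triplicate mean inhibition exceeding the hit cutoff computed for the primary STAT1 screen, cut at about 35% in these data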;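 note: 0% = DMSO with IFN-gamma and 100% = 300 µM nifuroxazide with IFN-gamma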
NFkB inh: NF-kB reporter inhibitors, TNF-alpha stimulated, counter-screen for STAT1 inhibitor project, cell-based, HEK293T, luciferase luminescence | actives 30% (n = 200) | inhibition, % at 5.7 µM | shares compounds with STAT1 inh-1 | TNF-alpha induced;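 active = inhibition above the mean of solvent-only control wells plus 3 SD of those wells, cut at about 15% in these data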;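 note: 0% = DMSO with TNF-alpha and 100% = MG-132 control with TNF-alpha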
STAT3 inh STAT1c: STAT3 reporter inhibition by STAT1 hits, counter-screen for STAT1 inhibitor project, U3A cells, luciferase, luminescence, triplicate; actives 20% (n = 200); shares compounds with STAT1 inh-1; IL-6 STAT3 luciferase reporter; cells lacking STAT1; inhibition, % at 5.7 µM; AID 1310, 2008;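 active = inhibition above the mean of solvent-only control wells plus 3 SD, set per campaign, cut at about 25% in these data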;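 note: 0% = IL-6 plus DMSO and 100% = IL-6 plus nifuroxazide control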
HSP90 confirm: HSP90 inhibitors, confirmation, cell lysate, luminescence. shares compounds with HSP90 refold inh. rabbit reticulocyte lysate, luciferase refolding luminescence, 3 h. inhibition, % at 5.9 µM. actives 64% (n = 2,300). AID 1846, 2009; in the data active = inhibition above about 18%;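 note: 0% = vehicle wells and 100% = reference inhibitor wells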
FLuc counter: firefly luciferase inhibitors, HSP90 counter-screen, confirmation, artefact control for HSP90 inhibitor project, biochemical, luminescence, triplicate; shares compounds with HSP90 refold inh; purified native firefly luciferase; inhibition, % at 5.9 µM; actives 48% (n = 2,300); AID 1847, 2009;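 active = inhibition above the mean inhibition of all tested sample wells plus 3 SD, cut at about 10% in these data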;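 note: 0% = DMSO with luciferase and 100% = wells lacking luciferase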
Target sequence (P08659 whole entry, looked up): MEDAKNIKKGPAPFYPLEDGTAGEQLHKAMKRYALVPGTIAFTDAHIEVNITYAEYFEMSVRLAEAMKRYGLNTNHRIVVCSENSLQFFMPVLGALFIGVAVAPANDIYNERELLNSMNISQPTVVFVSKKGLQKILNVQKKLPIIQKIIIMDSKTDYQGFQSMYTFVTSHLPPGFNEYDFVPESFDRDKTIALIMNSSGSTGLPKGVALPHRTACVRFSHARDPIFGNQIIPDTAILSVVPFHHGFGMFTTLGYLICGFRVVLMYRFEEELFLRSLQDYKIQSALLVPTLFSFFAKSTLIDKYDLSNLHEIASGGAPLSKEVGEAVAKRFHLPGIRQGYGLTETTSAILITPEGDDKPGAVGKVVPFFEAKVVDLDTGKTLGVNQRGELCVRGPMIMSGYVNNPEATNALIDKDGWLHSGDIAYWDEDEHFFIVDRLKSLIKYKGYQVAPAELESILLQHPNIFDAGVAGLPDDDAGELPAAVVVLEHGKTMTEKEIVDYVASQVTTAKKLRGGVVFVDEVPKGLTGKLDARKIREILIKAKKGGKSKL
* = called active by the depositor; . = no result given.

SMILES	HSP90 refold inh	STAT3 inh	STAT3 act-1	STAT1 inh-1	STAT1 inh-2	NFkB inh	STAT3 inh STAT1c	others
CCc1c(C)c2ccc(OCC(=O)N(C)C)c(C)c2oc1=O	0.9	15.7	89.8	3.1	.	.	.
Cc1ccc(S(=O)(=O)/N=C2/C=C(Sc3ncn[nH]3)C(=O)c3ccccc32)cc1	89.3*	-51.8	140.7*	15.0	.	.	.	STAT3 act-2=132.1;NFkB act STAT3ct=107.4;STAT1 act=83.2;HSP90 confirm=37.8*;FLuc counter=44.9*
O=C(NC1=NCCS1)c1ccccc1OCc1ccc(F)cc1	0.0	9.0	97.1	2.9	.	.	.
c1ccc(-c2cc3c(-n4cccc4)ncnc3o2)cc1	17.2*	-52.2	150.9*	12.2	.	.	.	STAT3 act-2=160.2*;NFkB act STAT3ct=112.2;STAT1 act=112.6;HSP90 confirm=-4.3;FLuc counter=-15.9
O=C(Nc1ccc(C(=O)NCCCN2CCCCC2)cc1)C1=CSCCO1	-2.8	.	.	.	.	.	.
CCOC(=O)N1CCN(C(=O)CCn2c(=S)[nH]c3ccsc3c2=O)CC1	0.8	13.4	90.6	47.6*	19.4	-4.4	-0.6
CCOC(=O)C1=C(CC)Nc2ccccc2N=C1NC(=O)c1ccc(OC)c(S(=O)(=O)N2CCCCC2C)c1 (configuration not stated)	0.3	-6.3	107.2	37.2*	17.2	-2.1	-22.0
COc1ccc(CNC(=O)c2c(C)oc3c2C(=O)c2ccccc2C3=O)cc1	2.6	-2.5	102.0	-12.3	.	.	.
Cc1cc(OC(C)C(=O)NCCCN2CCOCC2)c2c(C)c(C)c(=O)oc2c1 (configuration not stated)	-2.7	.	.	.	.	.	.
Cc1nn(Cc2ccc(Cl)c(Cl)c2)c(C)c1NC(=O)c1cc(-c2ccc3c(c2)OCO3)on1	0.6	13.1	89.4	36.6*	26.8	7.8	18.1
CN1CCN(c2ccc(NC(=O)CSc3nnnn3-c3ccccc3Cl)cc2)CC1	1.1	.	.	.	.	.	.
O=C(C1CCC(CNc2nc(=S)[nH]c3ccccc23)CC1)N1CCN(c2ccc(F)cc2)CC1 (configuration not stated)	-1.0	5.6	96.6	48.0*	33.2	5.8	18.6
COc1cccc(CNc2ccc3[nH]c(=O)[nH]c3c2)c1OCc1ccccc1F	3.4	.	.	.	.	.	.
COc1cc(OC)cc(C(=O)Nc2ccc(Nc3ccccc3)cc2)c1	-6.4	.	.	.	.	.	.
CC1=NN(c2nc3ccccc3[nH]2)C(=O)/C1=C/N(C)C	7.7	29.0	78.0	41.2*	-92.0	-3.0	-14.8
O=C(/C=C/c1cn(-c2ccccc2)nc1-c1cccnc1)N1CCCC1	-0.9	26.3	83.2	70.9*	55.2*	36.6*	33.2*
Cc1cc(C)n(S(=O)(=O)/C=C/c2ccccc2)n1	5.4	29.3	77.8	37.9*	42.4*	-3.2	3.5
Cc1cc(C)c(NC(=O)CCCCCNC2CCCCC2)c(C)c1	-3.2	.	.	.	.	.	.
CN=c1scc(C)n1/N=C/c1cc(Br)c(O)c(Br)c1	1.8	18.4	90.5	-12.1	.	.	.
COc1ccccc1C1c2[nH]c3ccccc3c2CCN1Cc1cnc(C)s1 (configuration not stated)	2.8	-45.5	146.1*	54.5*	32.1	5.8	-53.5	STAT3 act-2=176.3*;NFkB act STAT3ct=105.7;STAT1 act=94.8
Cc1cccc(/C=C(\c2nc3ccccc3[nH]2)S(=O)(=O)c2ccccc2)c1	5.8	9.0	94.6	38.4*	46.8*	4.5	17.8
Cc1oc(-c2ccc(Cl)cc2)nc1CN1CCCC(C(=O)N2CCOCC2)C1 (configuration not stated)	-1.1	.	.	.	.	.	.
Cn1c(=O)c([N+](=O)[O-])c(N2CCN(Cc3ccc4c(c3)OCO4)CC2)c2ccccc21	9.0	.	.	.	.	.	.
Cn1cc([N+](=O)[O-])c(C(=O)Nc2cc(Oc3ccccc3)cc([N+](=O)[O-])c2)n1	6.8	18.4	87.2	34.8*	40.4*	24.0*	-0.7
COCCn1c(C)cc(C(=O)COc2ccc(C)nc2[N+](=O)[O-])c1C	4.0	31.7	76.3	35.9*	-15.2	11.4	2.4
SMILES	HSP90 refold inh	STAT3 inh	STAT3 act-1	STAT1 inh-1	STAT1 inh-2	NFkB inh	STAT3 inh STAT1c	others
COc1cccc(C2c3[nH]c4ccccc4c3CCN2Cc2cnc(C)s2)c1OC (configuration not stated)	-0.8	-27.1	128.7	60.0*	15.3	11.9	-27.0
COc1cccc(/C=C/C(=O)Nc2cccc(C(C)=O)c2)c1OC	-4.3	4.9	101.7	-17.4	.	.	.
COCCOC(=O)CSc1ncccc1-c1nc2cc(C)c(C)cc2[nH]1	-0.4	7.5	100.1	-10.6	.	.	.
O=C(NC(=S)Nc1cccc(Cl)c1Cl)C1CC1	7.5	.	.	.	.	.	.
O=C(NCCN1CCOCC1)c1cc(-c2ccccc2Cl)nc2ccccc12	0.4	.	.	.	.	.	.
Cc1ccc(C)c(OCCCCN2CCNCC2)c1C	3.5	.	.	.	.	.	.
Cc1ccc(C)c(N2CCN(c3ccncc3N)CC2)c1	1.1	.	.	.	.	.	.
Cc1oc2c(c1C(=O)NCc1cccnc1)C(=O)c1ccccc1C2=O	16.4*	.	.	89.5*	97.7*	73.9*	65.3*
O=C(CNC(=O)c1ccco1)OCC(=O)c1ccc([N+](=O)[O-])cc1	0.1	.	.	.	.	.	.
